Experimental data taken from the RNAGym collection of RNA variant scans (doi:10.1126/science.aae0568).
This sample holds only a part of the variants without activity.

B1: tRNA (parent)
chain: GUUCCGUUGGCGUAAUGGUAACGCGUCUCCCUCCUAAGGAGAAGACUGCGGGUUCGAGUCCCGUACGGAACG

Variants of: B1
Experiment: yeast fitness relative to wild type (ratio to wild type); higher = fitter; tRNA-Arg(CCU), competitive growth, 37 C, YPD
In short: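 Gene amplicons from the start population and from each of six end populations were read by 100-nucleotide paired-end sequencing. Those end populations came from pooled Saccharomyces cerevisiae strains carrying tRNA-Arg(CCU) gene variants at the native locus, competed in YPD at 37°C for 24 hours. Fitness relative to wild type was worked out from changes in genotype frequencies. Genotypes needed ≥ 100 starting reads, and estimates < 0.5 were set to 0.5.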

Variant | yeast fitness
G23C G51A | 0.671
C24A A40G C49A | ≤ 0.5
G23C C27U | 0.726
G23C C49G A57G A70U | ≤ 0.5
C24A C27A U28A C49U C55A | ≤ 0.5
C24A C27U U54C U59C G68U | ≤ 0.5
C24A C27U U28G | 0.511
C24A C27U C29G G44C G68C | ≤ 0.5
C24A C27U C29G G44C U59C G67A | ≤ 0.5
C24A A36U C61U G67U | 0.608
G23C C30G C62U | ≤ 0.5
G23U A40G | 0.682
C24A A43G A65C | ≤ 0.5
C24A C31A C33A C60A | ≤ 0.5
G23C C24G G50A A57G | ≤ 0.5
G23C C31U C49U | 0.58
G23A U26A C30U A40U G44A U59A | ≤ 0.5
C24A A43G G52A G58A | ≤ 0.5
G23C A43G G58C U64G | 0.57
G23C C49U C55G | ≤ 0.5
C24A A37C G38A G58C G63C | ≤ 0.5
G23C C30U C46U | ≤ 0.5
G23C C29G A43U G50A A57G | ≤ 0.5
G23U A40G G63A | ≤ 0.5

Variant | yeast fitness
G23U U28G G50A | ≤ 0.5
G23C C29A G38A | ≤ 0.5
G23C C29G A43U G50A G63A A65C | ≤ 0.5
G23C C33A A36U | 0.529
G23C C31A C49A | 0.758
C24A A43U G48A | ≤ 0.5
C24A A43U G48C | ≤ 0.5
G23U A57G | 0.665
G23C A43U G56A | 0.628
G23C C31G G44C U47A A69C | ≤ 0.5
C24A C30U A57U C62A | ≤ 0.5
G23C C30A C46A | ≤ 0.5
C24A C31G G51C C55U G58C | ≤ 0.5
G23C C55U | ≤ 0.5
G23C C24A A57G G68A | ≤ 0.5
G23C A37U G41A G63A | 0.558
C24A C31U A42C G50A | ≤ 0.5
G23C U32A C49A U54G | ≤ 0.5
G23C C29G A43U G50A | 0.702
G23C G39C G67A | ≤ 0.5
G23C C31G G44C U47A C66U A69C | ≤ 0.5
C24A A36C G48C G52C | ≤ 0.5
C24A C31U A42C U64A | ≤ 0.5
G23C A37C G52C C66G A69C | 0.612

Variant | yeast fitness
C24A A42G C49U U59G C62A | 0.547
C24A A45G | 0.626
C24A A45U | 0.57
C24A C31U C55A C60A | ≤ 0.5
G23A G67C | 0.86
G23A G67A | 0.841
G23A U28C C30A | ≤ 0.5
C24A C31A G63U U64G | ≤ 0.5
G23C C27A A45G G51C G63A G68A | ≤ 0.5
C24A A36C A37C C46U C62G | ≤ 0.5
C24A C27A A42G A69U | ≤ 0.5
C24A C29G U35G A36C | ≤ 0.5
G23C U26C C27U C46U A69C | ≤ 0.5
G23C C27G A45G G52A C66A | 0.634
G23C U26A G50A A65C | 0.533
G23A G48C | 0.759
G23C C27G U53C C62A | 0.619
G23C U64A | 0.564
G23C C33A | ≤ 0.5
C24A C27G C29G G52C | 0.996
G23C C30U C34U G67C | ≤ 0.5
G23C C46U | 0.568
G23C C31G G38C | ≤ 0.5
G23C G67C | 0.58

Variant | yeast fitness
C24A C30U G38C G58C | ≤ 0.5
G23C G38C C49G | 0.534
C24A C33A C46U G67U | ≤ 0.5
G23C C49U G52C C60U C61G | ≤ 0.5
G23A G63C | 0.613
G23A U35A A65C | ≤ 0.5
C24A C27U U28G G68U | 0.529
C24A A40G C61U | ≤ 0.5
G23C C29A G38A A57G | ≤ 0.5
G23A U28A C30U A40C G52C G67A | ≤ 0.5
G23C C24A C30G A40U U47A G51C G63A C66A A69U | 0.54
C24A C31A C55A | ≤ 0.5
C24A A36C A40G | 0.789
C24A C31U A42C C66U | ≤ 0.5
G23C C24U U59A | ≤ 0.5
G23A U64G | 0.717
C24A C29G A45G U54A | ≤ 0.5
C24A C29G C33G | 0.619
C24A C29U | 0.643
C24A | 0.747
G23C C34U A36U | ≤ 0.5
G23A G56A | 0.924
G23A G56C | 0.65
G23C C24A C30G A37C A45U G68C | ≤ 0.5

Variant | yeast fitness
G23C A40U C55U | ≤ 0.5
C24A A36U A43C C55A G56A | ≤ 0.5
G23C A65G A69U | 0.524
G23C C24U | 0.61
G23C C24G | 0.783
G23C G44C C46U G58A | ≤ 0.5
G23C G68C | 0.697
G23A U47A G58C | 0.596
C24A C27U C30U G52C | 0.596
G23A G50A | 0.819
G23A G50C | 0.58
C24A C29U A37U C60A C66U | ≤ 0.5
C24A C30G | ≤ 0.5
G23C U47A A57G G58C | ≤ 0.5
C24A C29U G50A | ≤ 0.5
C24A A43C A65G | ≤ 0.5
G23C U28G A42U U59A | ≤ 0.5
C24A A37G A57G G63A A65G | ≤ 0.5
G23C C49U C62A C66A | ≤ 0.5
C24A C30U A45G A57U C62U | 0.614
G23C G50C G63C G67A | 0.64
C24A C27U U54C U59C | 0.551
G23C U26C C46G | 0.57
G23C C27G C61U C66U | ≤ 0.5

Variant | yeast fitness
C24A C29G A45G C62A A69C | 0.52
G23C C24G C34G C61U | ≤ 0.5
G23A G58C C61U | 0.554
G23C A42U C49G A65U | ≤ 0.5
G23U U28G | 0.552
G23C C24A C49A U54C | 0.655
G23C A65C | 0.619
G23C A65G | 0.587
G23C C27U A45G G52A G58A | ≤ 0.5
C24A C31U A42C A65C | ≤ 0.5
C24A C31G C66A | ≤ 0.5
G23C U47G C62G G68A | ≤ 0.5
G23C C31G C33A A57U U59A G63A | ≤ 0.5
G23C A42U A43G | ≤ 0.5
G23C U32C A45U | 0.605
C24A A45G U54C C62U | ≤ 0.5
G23C U32A | 0.565
G23C U32C | 0.72
C24A A57C C61G | ≤ 0.5
C24A C27U | 0.702
C24A C27G | 0.571
G23C C29A G44A | 0.608
C24A C27U C61A | ≤ 0.5
C24A A37C G38A A65G C66U | ≤ 0.5

Variant | yeast fitness
G23C U54C U64A G68A | ≤ 0.5
C24A A43G U54C | 0.606
G23C G48A | 0.668
G23C G48C | 0.686
G23C U35G A42U | ≤ 0.5
G23C U47A | 0.705
G23C U47C | 0.681
C24A A45G C66U | ≤ 0.5
G23A G68U | 0.641
G23A G68C | 0.746
G23C C31G A40U G51A | 0.656
C24A C29G A69G | ≤ 0.5
C24A A42G G48C | ≤ 0.5
G23C C55G A69U | ≤ 0.5
G23U A37U | ≤ 0.5
C24A C30U A36G C46A | 0.579
G23C G44C C49U | ≤ 0.5
G23C U53A C55U | 0.563
G23C C62U | 0.743
G23C C62A | 0.541
G23A G52A G63A | ≤ 0.5
G23C U59G C60G | ≤ 0.5
G23A U47C | 0.781
